System: not listed separately
Assay: Antiproliferative activity against human DU145 cells after 3 days by SRB method
Assay type: functional
Conditions: DU-145, 72 h
How it was run: (§1)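 Freshly trypsinized cells seeded at 1500–7500 per well with compound added from DMSO-diluted stock. After 3 days, attached cells fixed with cold 50% TCA, stained with 0.4% SRB, and bound dye solubilized. Value is the mean of three independent determinations.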

Compound	GI50 [µM]
CN1CCC(C(=O)Nc2cccc(Nc3ncc(F)c(Nc4ccc(F)cc4)n3)c2)CC1	1.15
O=C(Nc1cc(Cl)cc(Cl)c1)c1cccc(Nc2ncc(F)c(Nc3ccc(F)cc3)n2)c1	17.5
O=C(Nc1ccc2c(c1)OCO2)c1cccc(Nc2ncc(F)c(Nc3ccc(F)cc3)n2)c1	11.6
CN(C)c1ccc(C(=O)Nc2cccc(Nc3ncc(F)c(Nc4ccc(F)cc4)n3)c2)cc1	> 10
O=C(Nc1nccs1)c1cccc(Nc2ncc(F)c(Nc3ccc(F)cc3)n2)c1	> 10
COc1ccc(NC(=O)c2cccc(Nc3ncc(F)c(Nc4ccc(F)cc4)n3)c2)cc1	> 10
Fc1ccc(Nc2nc(Nc3cccc(N4CCOCC4)c3)ncc2F)cc1	> 10
O=C(Nc1ccc(C(F)(F)F)cc1)c1cccc(Nc2ncc(F)c(Nc3ccc(F)cc3)n2)c1	> 10
O=C(Nc1cccc(Nc2ncc(F)c(Nc3ccc(F)cc3)n2)c1)c1ccccc1	> 10
COc1ccc(N2CCOCC2)cc1Nc1ncc(F)c(Nc2ccc(F)cc2)n1	> 10
COc1cc(NC(=O)c2cccc(Nc3ncc(F)c(Nc4ccc(F)cc4)n3)c2)cc(OC)c1	13.7
Cn1ccnc1NC(=O)c1cccc(Nc2ncc(F)c(Nc3ccc(F)cc3)n2)c1	15.1
O=C(Nc1cccc(Nc2ncc(F)c(Nc3ccc(F)cc3)n2)c1)c1ccncc1	4.33
COCC(=O)Nc1cccc(Nc2ncc(F)c(Nc3ccc(F)cc3)n2)c1	4.46
O=C(Nc1ccc(N2CCOCC2)cc1)c1cccc(Nc2ncc(F)c(Nc3ccc(F)cc3)n2)c1	> 10

Target: CDK9/cyclin T1 (Homo sapiens, UniProt P50750)
Assay: Inhibition of CDK9/Cyclin-T1 (unknown origin) using UlightCFFKNIVTPRTPPPSQGK-amide substrate after 90 mins by […]
Assay type: protein-complex assay
Conditions: not given

Chain of CDK9/cyclin T1 (O60563 whole entry): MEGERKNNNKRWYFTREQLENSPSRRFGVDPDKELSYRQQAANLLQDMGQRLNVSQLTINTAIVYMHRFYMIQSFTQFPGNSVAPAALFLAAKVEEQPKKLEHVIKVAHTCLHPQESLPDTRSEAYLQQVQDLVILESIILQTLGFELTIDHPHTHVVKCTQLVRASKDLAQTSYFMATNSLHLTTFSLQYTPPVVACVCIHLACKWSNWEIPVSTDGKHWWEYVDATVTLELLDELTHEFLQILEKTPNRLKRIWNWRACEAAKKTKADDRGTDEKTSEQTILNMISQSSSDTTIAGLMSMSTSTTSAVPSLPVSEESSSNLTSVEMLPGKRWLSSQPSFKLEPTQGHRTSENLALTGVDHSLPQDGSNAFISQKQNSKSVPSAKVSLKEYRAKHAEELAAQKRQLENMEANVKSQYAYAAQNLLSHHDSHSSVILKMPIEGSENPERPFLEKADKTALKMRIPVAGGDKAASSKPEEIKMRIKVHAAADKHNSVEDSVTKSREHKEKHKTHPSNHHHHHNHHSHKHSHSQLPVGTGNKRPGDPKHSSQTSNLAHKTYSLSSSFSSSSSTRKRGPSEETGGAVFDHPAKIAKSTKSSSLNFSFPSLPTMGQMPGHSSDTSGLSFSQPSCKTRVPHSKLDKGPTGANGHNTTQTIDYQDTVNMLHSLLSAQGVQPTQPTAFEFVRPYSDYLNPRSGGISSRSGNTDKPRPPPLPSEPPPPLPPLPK
Chain of CDK9/cyclin T1 (P50750 whole entry): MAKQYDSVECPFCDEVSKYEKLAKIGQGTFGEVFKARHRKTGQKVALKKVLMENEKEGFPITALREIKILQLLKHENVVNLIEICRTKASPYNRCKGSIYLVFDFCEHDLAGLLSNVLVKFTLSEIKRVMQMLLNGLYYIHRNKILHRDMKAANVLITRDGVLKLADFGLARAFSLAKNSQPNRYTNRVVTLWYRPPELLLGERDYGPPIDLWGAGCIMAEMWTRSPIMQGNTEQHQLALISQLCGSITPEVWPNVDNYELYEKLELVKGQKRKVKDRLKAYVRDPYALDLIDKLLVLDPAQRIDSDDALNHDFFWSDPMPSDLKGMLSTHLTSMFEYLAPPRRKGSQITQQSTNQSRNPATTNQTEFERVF

IC50 [µM]	Compound
2.45	CN1CCC(C(=O)Nc2cccc(Nc3ncc(F)c(Nc4ccc(F)cc4)n3)c2)CC1
2.57	O=C(Nc1cccc(Nc2ncc(F)c(Nc3ccc(F)cc3)n2)c1)c1ccncc1
2.02	COCC(=O)Nc1cccc(Nc2ncc(F)c(Nc3ccc(F)cc3)n2)c1

System: A549
Assay: Antiproliferative activity against human A549 cells after 3 days by SRB method
Assay type: functional
Conditions: A549, 72 h
How it was run: as §1

Compound	GI50 [µM]
CN1CCC(C(=O)Nc2cccc(Nc3ncc(F)c(Nc4ccc(F)cc4)n3)c2)CC1	1.33
O=C(Nc1cc(Cl)cc(Cl)c1)c1cccc(Nc2ncc(F)c(Nc3ccc(F)cc3)n2)c1	17.4
CN(C)c1ccc(C(=O)Nc2cccc(Nc3ncc(F)c(Nc4ccc(F)cc4)n3)c2)cc1	> 10
O=C(Nc1nccs1)c1cccc(Nc2ncc(F)c(Nc3ccc(F)cc3)n2)c1	> 10
COc1ccc(NC(=O)c2cccc(Nc3ncc(F)c(Nc4ccc(F)cc4)n3)c2)cc1	11
Fc1ccc(Nc2nc(Nc3cccc(N4CCOCC4)c3)ncc2F)cc1	3.83
O=C(Nc1ccc(C(F)(F)F)cc1)c1cccc(Nc2ncc(F)c(Nc3ccc(F)cc3)n2)c1	> 10
COCC(=O)Nc1cccc(Nc2ncc(F)c(Nc3ccc(F)cc3)n2)c1	2.05

Second part, the molecule after the results:

GI50 [µM]	Compound
12.9	O=C(Nc1ccc2c(c1)OCO2)c1cccc(Nc2ncc(F)c(Nc3ccc(F)cc3)n2)c1
37.8	O=C(Nc1cccc(Nc2ncc(F)c(Nc3ccc(F)cc3)n2)c1)c1ccccc1
18.3	COc1ccc(N2CCOCC2)cc1Nc1ncc(F)c(Nc2ccc(F)cc2)n1
13.8	COc1cc(NC(=O)c2cccc(Nc3ncc(F)c(Nc4ccc(F)cc4)n3)c2)cc(OC)c1
10.1	Cn1ccnc1NC(=O)c1cccc(Nc2ncc(F)c(Nc3ccc(F)cc3)n2)c1
1.65	O=C(Nc1cccc(Nc2ncc(F)c(Nc3ccc(F)cc3)n2)c1)c1ccncc1
> 10	O=C(Nc1ccc(N2CCOCC2)cc1)c1cccc(Nc2ncc(F)c(Nc3ccc(F)cc3)n2)c1

Target: Cyclin-dependent kinase 2/cyclin E1 (Homo sapiens, UniProt P24941)
Assay: Inhibition of CDK2/cyclin E1 (unknown origin) expressed in Sf9 insect cells using UlightCFFKNIVTPRTPPPSQGK-amide substrate after 15 mins by […]
Conditions: not given

IC50 [µM]	Compound
1.24	CN1CCC(C(=O)Nc2cccc(Nc3ncc(F)c(Nc4ccc(F)cc4)n3)c2)CC1
15.3	O=C(Nc1cccc(Nc2ncc(F)c(Nc3ccc(F)cc3)n2)c1)c1ccncc1
3.27	COCC(=O)Nc1cccc(Nc2ncc(F)c(Nc3ccc(F)cc3)n2)c1

System: not listed separately
Assay: Antiproliferative activity against human KBVIN cells after 3 days by SRB method
Assay type: functional
Conditions: 72 h
How it was run: as §1

Compound	GI50 [µM]
CN1CCC(C(=O)Nc2cccc(Nc3ncc(F)c(Nc4ccc(F)cc4)n3)c2)CC1	11.9
O=C(Nc1cc(Cl)cc(Cl)c1)c1cccc(Nc2ncc(F)c(Nc3ccc(F)cc3)n2)c1	20.7
O=C(Nc1ccc2c(c1)OCO2)c1cccc(Nc2ncc(F)c(Nc3ccc(F)cc3)n2)c1	12
CN(C)c1ccc(C(=O)Nc2cccc(Nc3ncc(F)c(Nc4ccc(F)cc4)n3)c2)cc1	> 10
O=C(Nc1nccs1)c1cccc(Nc2ncc(F)c(Nc3ccc(F)cc3)n2)c1	> 10
COc1ccc(NC(=O)c2cccc(Nc3ncc(F)c(Nc4ccc(F)cc4)n3)c2)cc1	15.7
Fc1ccc(Nc2nc(Nc3cccc(N4CCOCC4)c3)ncc2F)cc1	> 10
O=C(Nc1ccc(C(F)(F)F)cc1)c1cccc(Nc2ncc(F)c(Nc3ccc(F)cc3)n2)c1	> 10
O=C(Nc1cccc(Nc2ncc(F)c(Nc3ccc(F)cc3)n2)c1)c1ccccc1	> 10
COc1ccc(N2CCOCC2)cc1Nc1ncc(F)c(Nc2ccc(F)cc2)n1	> 10
COc1cc(NC(=O)c2cccc(Nc3ncc(F)c(Nc4ccc(F)cc4)n3)c2)cc(OC)c1	12.7
Cn1ccnc1NC(=O)c1cccc(Nc2ncc(F)c(Nc3ccc(F)cc3)n2)c1	13.1
O=C(Nc1cccc(Nc2ncc(F)c(Nc3ccc(F)cc3)n2)c1)c1ccncc1	4.57
COCC(=O)Nc1cccc(Nc2ncc(F)c(Nc3ccc(F)cc3)n2)c1	3.94
O=C(Nc1ccc(N2CCOCC2)cc1)c1cccc(Nc2ncc(F)c(Nc3ccc(F)cc3)n2)c1	> 10
